The target in one assay is T1, Aurora kinase A (Homo sapiens, UniProt O14965).
T1 sequence (O14965 whole entry): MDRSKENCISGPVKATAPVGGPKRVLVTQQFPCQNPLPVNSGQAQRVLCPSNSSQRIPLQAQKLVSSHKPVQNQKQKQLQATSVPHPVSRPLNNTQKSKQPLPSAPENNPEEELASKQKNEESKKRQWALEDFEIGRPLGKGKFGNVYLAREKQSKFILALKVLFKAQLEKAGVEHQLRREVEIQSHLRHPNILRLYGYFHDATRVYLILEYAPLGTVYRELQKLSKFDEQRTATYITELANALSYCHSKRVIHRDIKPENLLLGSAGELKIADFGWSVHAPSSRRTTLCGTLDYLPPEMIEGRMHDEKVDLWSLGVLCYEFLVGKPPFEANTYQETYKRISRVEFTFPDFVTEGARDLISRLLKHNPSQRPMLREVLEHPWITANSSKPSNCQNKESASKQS
In words: Inhibition of human partial length Aurora A (E122 to K401 residues) expressed in mammalian expression system using poly [Glu, Try] 4:1 as substrate in presence of [gamma-33P]ATP. The method in brief:
(§1)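 Radiometric assay on recombinant kinase: ³³P incorporation into the kinase substrate was measured and activity was expressed relative to a DMSO control.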

Assay [1] addresses Mast/stem cell growth factor receptor Kit (Homo sapiens, UniProt P10721). In words: Inhibition of wild-type human partial length KIT (I571 to D952 residues) expressed in bacterial expression system using poly [Glu, Try] 4:1 as substrate in presence of [gamma-33P]ATP. The method in brief: as §1
Assay [2] concerns the target Hepatocyte growth factor receptor (Homo sapiens, UniProt P08581). In words: Inhibition of wild-type human partial length MET (D1010 to S1367 residues) expressed in bacterial expression system using poly [Glu, Try] 4:1 as substrate in presence of [gamma-33P]ATP. The method in brief:
as §1

In assay [3] the target is T2, Receptor-type tyrosine-protein kinase FLT3 (Homo sapiens, UniProt P36888).
T2 sequence (P36888 whole entry): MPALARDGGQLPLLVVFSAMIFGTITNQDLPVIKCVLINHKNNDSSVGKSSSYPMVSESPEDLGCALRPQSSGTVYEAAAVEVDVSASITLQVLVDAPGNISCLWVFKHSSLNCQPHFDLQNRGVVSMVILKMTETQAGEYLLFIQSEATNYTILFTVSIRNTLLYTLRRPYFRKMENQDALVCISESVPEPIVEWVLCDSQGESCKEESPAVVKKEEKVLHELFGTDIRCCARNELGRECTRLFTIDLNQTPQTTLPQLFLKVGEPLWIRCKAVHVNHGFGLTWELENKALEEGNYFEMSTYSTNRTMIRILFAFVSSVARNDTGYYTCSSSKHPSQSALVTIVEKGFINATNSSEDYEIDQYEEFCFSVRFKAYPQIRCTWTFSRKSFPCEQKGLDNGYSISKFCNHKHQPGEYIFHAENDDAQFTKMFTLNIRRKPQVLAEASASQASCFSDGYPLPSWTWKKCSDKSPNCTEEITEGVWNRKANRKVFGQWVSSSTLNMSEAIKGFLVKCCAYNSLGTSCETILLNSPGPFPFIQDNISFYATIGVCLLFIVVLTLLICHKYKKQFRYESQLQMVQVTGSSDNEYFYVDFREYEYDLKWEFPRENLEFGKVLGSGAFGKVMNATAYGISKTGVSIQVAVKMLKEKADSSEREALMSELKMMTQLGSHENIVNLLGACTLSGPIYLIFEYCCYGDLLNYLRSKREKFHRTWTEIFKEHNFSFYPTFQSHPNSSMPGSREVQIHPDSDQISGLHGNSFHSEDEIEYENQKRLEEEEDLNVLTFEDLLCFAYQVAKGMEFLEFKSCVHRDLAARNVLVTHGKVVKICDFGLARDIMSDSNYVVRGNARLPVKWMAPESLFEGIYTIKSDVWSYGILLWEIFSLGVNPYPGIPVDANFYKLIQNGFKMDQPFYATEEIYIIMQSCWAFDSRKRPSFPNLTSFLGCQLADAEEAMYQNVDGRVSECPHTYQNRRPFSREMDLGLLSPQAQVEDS
Description: Inhibition of wild-type human partial length FLT3 (V592 to Y969 residues) expressed in bacterial expression system using poly [Glu, Try] 4:1 as substrate in presence of [gamma-33P]ATP.

The target in assay [4] is Serine/threonine-protein kinase mTOR (Homo sapiens, UniProt P42345). Description: Inhibition of wild-type human partial length MTOR (L1382 to W2549 residues) expressed in mammalian expression system using poly [Glu, Try] 4:1 as substrate in presence of [gamma-33P]ATP. The method in brief: as §1
The target of assay [5] is Proto-oncogene tyrosine-protein kinase receptor Ret (Homo sapiens, UniProt P07949). In words: Inhibition of wild-type human partial length RET (E713 to D1014 residues) expressed in bacterial expression system using poly [Glu, Try] 4:1 as substrate in presence of [gamma-33P]ATP. In short, it runs like this:
as §1

The target in assay [6] is T3, Tyrosine-protein kinase receptor TYRO3 (Homo sapiens, UniProt Q06418).
T3 sequence (Q06418 whole entry): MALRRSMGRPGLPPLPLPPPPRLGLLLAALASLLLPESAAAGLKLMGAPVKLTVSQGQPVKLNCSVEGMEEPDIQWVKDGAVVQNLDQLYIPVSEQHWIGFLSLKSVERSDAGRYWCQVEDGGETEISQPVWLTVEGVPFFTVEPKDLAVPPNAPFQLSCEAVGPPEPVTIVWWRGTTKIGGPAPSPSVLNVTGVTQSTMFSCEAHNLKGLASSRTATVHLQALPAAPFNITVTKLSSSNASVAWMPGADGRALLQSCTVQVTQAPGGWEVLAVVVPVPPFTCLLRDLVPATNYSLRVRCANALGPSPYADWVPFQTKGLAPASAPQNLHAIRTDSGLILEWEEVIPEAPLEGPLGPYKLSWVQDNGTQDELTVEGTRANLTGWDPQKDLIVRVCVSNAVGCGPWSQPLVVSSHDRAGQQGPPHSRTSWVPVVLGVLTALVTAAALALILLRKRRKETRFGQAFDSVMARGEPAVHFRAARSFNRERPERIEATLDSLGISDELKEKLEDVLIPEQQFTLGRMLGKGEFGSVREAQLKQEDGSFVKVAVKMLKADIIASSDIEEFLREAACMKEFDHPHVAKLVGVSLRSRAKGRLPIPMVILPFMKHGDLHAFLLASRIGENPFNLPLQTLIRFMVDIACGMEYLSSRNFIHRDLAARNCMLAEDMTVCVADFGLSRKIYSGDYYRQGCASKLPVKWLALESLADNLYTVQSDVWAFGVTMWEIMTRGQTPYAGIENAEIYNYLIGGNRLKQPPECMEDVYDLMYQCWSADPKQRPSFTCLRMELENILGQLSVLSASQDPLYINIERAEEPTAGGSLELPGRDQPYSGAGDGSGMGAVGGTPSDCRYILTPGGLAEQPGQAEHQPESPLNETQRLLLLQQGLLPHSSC
Description: Inhibition of wild-type human partial length TYRO3 (S497 to T814 residues) expressed in bacterial expression system using poly [Glu, Try] 4:1 as substrate in presence of [gamma-33P]ATP. The method in brief: as §1

SMILES strings stand for the structures.

Sequence of Proto-oncogene tyrosine-protein kinase receptor Ret (P07949 whole entry, the tested form may be a part): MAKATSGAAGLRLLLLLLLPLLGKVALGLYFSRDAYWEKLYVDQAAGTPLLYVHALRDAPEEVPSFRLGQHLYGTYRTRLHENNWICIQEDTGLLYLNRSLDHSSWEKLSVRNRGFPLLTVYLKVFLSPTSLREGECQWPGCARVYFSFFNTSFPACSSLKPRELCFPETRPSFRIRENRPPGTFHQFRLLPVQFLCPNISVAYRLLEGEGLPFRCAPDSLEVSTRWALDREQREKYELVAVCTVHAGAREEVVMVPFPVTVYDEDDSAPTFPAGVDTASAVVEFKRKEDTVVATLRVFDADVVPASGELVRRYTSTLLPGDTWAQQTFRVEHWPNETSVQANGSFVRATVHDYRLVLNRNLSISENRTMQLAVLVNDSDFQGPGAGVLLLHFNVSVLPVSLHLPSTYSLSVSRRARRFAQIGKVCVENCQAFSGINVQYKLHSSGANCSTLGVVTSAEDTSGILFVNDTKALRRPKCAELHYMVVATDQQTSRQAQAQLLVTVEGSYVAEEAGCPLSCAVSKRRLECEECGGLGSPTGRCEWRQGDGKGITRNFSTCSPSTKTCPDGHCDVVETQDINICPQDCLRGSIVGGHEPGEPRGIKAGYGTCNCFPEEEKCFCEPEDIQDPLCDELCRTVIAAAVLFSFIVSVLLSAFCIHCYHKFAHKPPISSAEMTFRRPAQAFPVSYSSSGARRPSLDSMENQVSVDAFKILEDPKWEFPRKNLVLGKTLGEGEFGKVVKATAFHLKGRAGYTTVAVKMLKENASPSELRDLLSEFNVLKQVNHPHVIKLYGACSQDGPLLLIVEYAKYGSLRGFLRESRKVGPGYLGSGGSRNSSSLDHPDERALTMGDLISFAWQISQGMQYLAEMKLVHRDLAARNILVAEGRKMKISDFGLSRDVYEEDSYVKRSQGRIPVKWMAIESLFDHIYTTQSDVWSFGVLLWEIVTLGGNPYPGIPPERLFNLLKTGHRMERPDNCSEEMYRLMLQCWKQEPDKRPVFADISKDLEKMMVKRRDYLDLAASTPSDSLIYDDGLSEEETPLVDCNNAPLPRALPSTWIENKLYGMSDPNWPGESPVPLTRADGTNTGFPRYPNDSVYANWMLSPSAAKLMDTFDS
Sequence of Mast/stem cell growth factor receptor Kit (P10721 whole entry, the tested form may be a part): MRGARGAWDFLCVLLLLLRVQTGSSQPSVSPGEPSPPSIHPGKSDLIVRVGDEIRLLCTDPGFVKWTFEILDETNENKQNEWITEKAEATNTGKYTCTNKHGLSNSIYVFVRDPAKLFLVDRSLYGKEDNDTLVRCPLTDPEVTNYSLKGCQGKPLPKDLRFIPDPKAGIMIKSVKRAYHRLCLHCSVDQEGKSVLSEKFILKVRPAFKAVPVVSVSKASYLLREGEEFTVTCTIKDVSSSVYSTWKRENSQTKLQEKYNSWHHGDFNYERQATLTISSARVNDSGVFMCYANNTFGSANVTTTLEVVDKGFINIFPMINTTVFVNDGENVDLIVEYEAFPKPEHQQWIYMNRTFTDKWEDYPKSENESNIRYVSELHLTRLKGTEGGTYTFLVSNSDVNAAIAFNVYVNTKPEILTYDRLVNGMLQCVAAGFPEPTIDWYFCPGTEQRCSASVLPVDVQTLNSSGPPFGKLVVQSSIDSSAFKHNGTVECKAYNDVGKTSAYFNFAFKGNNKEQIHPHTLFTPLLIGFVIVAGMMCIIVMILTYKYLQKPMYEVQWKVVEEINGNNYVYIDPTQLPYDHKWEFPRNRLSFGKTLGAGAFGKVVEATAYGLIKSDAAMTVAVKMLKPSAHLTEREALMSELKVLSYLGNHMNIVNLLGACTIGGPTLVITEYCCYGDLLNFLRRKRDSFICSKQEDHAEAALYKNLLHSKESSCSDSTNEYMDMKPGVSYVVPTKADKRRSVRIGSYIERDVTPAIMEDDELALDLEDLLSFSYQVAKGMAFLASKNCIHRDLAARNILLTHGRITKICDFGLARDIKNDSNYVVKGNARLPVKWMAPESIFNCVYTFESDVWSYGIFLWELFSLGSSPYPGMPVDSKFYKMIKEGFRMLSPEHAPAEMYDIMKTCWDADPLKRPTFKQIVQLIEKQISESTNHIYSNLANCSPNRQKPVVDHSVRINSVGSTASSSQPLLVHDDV
Sequence of Hepatocyte growth factor receptor (P08581 whole entry, the tested form may be a part): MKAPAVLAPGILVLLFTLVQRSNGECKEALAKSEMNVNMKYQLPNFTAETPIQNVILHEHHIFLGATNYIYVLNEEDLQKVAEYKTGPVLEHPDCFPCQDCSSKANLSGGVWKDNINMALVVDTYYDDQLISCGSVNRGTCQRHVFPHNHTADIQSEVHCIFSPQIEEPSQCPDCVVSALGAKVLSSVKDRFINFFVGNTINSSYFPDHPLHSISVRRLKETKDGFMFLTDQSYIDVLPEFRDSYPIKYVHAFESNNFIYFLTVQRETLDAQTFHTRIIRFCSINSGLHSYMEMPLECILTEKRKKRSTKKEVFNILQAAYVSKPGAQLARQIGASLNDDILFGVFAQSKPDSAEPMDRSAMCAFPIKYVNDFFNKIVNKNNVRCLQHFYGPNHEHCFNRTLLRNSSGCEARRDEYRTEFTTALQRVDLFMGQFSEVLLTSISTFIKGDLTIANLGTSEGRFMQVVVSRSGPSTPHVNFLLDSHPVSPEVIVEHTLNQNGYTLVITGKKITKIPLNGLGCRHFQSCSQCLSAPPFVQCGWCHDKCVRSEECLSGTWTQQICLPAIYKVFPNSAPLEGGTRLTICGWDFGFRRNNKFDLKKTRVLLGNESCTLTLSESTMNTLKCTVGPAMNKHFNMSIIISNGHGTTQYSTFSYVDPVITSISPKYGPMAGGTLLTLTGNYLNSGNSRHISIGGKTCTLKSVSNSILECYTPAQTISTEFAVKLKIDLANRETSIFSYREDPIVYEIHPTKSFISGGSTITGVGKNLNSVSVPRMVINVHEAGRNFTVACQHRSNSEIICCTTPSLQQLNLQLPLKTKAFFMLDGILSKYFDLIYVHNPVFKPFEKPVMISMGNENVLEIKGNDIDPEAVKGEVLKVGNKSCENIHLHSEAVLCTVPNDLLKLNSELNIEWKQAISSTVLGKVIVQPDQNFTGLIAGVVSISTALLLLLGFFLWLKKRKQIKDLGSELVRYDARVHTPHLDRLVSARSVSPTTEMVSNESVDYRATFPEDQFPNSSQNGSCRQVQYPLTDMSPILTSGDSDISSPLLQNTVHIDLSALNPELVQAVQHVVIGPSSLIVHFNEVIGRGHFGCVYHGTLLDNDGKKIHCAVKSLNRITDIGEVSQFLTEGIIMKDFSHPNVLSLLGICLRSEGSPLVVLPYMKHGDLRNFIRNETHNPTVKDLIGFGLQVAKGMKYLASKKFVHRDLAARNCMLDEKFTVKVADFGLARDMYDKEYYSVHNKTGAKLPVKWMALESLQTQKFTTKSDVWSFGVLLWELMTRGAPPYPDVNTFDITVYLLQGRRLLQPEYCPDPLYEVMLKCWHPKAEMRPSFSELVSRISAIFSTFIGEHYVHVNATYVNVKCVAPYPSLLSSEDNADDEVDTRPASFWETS

In general, IC50 refers to the concentration that inhibits the measured activity by half. Consider `CNc1ncc2c(-c3ccc(N4CCN(C(=O)C(C)(C)C)CC4)nc3)nn(CC3CCCC3)c2n1`, for which the IC50 on Aurora kinase A is 610 nM; in assay [1], greater than 10000 nM; in assay [2] it was greater than 10000 nM; in assay [3] it was 300 nM; in assay [4] it was greater than 10000 nM; in assay [5] it was greater than 10000 nM. Moreover, in assay [6], the IC50 is greater than 10000 nM.

Regarding `CCN1CCN(c2ccc(-c3nn(Cc4cn(Cc5ccccc5)nn4)c4nc(NC)ncc34)cn2)CC1`, the 50% inhibitory concentration (IC50) at Aurora kinase A is greater than 10000 nM; in assay [1] it was greater than 10000 nM; in assay [2] it was 6300 nM; in assay [3] it was greater than 10000 nM; in assay [4] it was greater than 10000 nM; in assay [5], 6200 nM. Also, the IC50 in assay [6] came out at 1900 nM.

For `CNc1ncc2c(-c3ccc(N4CCN(C)CC4)nc3)nn(CC3CCCC3)c2n1`, the IC50 on Aurora kinase A is 30 nM; in assay [1], 360 nM; in assay [2], 3500 nM; in assay [3], 8 nM; in assay [4], greater than 10000 nM; in assay [5] it was 60 nM. In assay [6], the IC50 came out at 3670 nM.

As for `CNc1ncc2c(-c3ccc(OC)cc3)nn(CC3OCCO3)c2n1`, the IC50 on Aurora kinase A is 560 nM; in assay [1], greater than 10000 nM; in assay [2], greater than 10000 nM; in assay [3], 250 nM; in assay [4] it was greater than 10000 nM; in assay [5], 1200 nM. The half-maximal inhibitory concentration (IC50) in assay [6] was greater than 10000 nM.

As for `Nc1nc(Nc2ccc3c(c2)CC[C@@H](N2CCCC2)CC3)nn1-c1cc2c(nn1)-c1ccccc1CCC2` [BEMCENTINIB], the IC50 was 26 nM at Aurora kinase A; 1000 nM in assay [1]; 3400 nM in assay [2]; 0.9 nM in assay [3]; greater than 10000 nM in assay [4]; 3 nM in assay [5]. In assay [6], the IC50 was 17 nM.

As for `CNc1ncc2c(-c3ccc(N4CCNCC4)nc3)nn(CC3CCCC3)c2n1`, the IC50 on Aurora kinase A is 160 nM; in assay [1] it was 1100 nM; in assay [2] it was 2100 nM; in assay [3] it was 20 nM; in assay [4], greater than 10000 nM; in assay [5], 50 nM. The IC50 in assay [6] was greater than 10000 nM.

Consider `CNc1ncc2c(-c3ccc(N4CCNCC4)cc3)nn(Cc3cn(Cc4ccccc4)nn3)c2n1`, for which the IC50 (on Aurora kinase A; in assay [1]; in assay [2]; in assay [3]; in assay [4]; in assay [5]) was greater than 10000 nM throughout. Moreover, the IC50 in assay [6] is greater than 10000 nM.

As to `CCN1CCN(c2ccc(-c3nn(CC4CCCC4)c4nc(NC)ncc34)cn2)CC1`, the IC50 on Aurora kinase A was 280 nM; in assay [1], 1800 nM; in assay [2], greater than 10000 nM; in assay [3] it was 100 nM; in assay [4] it was greater than 10000 nM; in assay [5], 440 nM. Moreover, the IC50 in assay [6] was greater than 10000 nM.

Take `CNc1ncc2c(-c3ccc(N4CCNCC4)nc3)nn(CC3OCCO3)c2n1`: the IC50 at Aurora kinase A was 660 nM; in assay [1], 7500 nM; in assay [2] it was greater than 10000 nM; in assay [3], 100 nM; in assay [4], greater than 10000 nM; in assay [5] it was 160 nM. In assay [6], the IC50 was greater than 10000 nM.

In the case of `CNc1ncc2c(-c3ccc(N4CCN(C)CC4)nc3)nn(Cc3cn(Cc4ccccc4)nn3)c2n1`, the IC50 is 730 nM on Aurora kinase A; greater than 10000 nM in assay [1]; greater than 10000 nM in assay [2]; 700 nM in assay [3]; greater than 10000 nM in assay [4]; 900 nM in assay [5]. Besides, in assay [6], the IC50 is greater than 10000 nM.

In the case of `CNc1ncc2c(-c3ccc(N4CCN(C(=O)C(C)(C)C)CC4)nc3)nn(Cc3cn(Cc4ccccc4)nn3)c2n1`, the IC50 on Aurora kinase A was 840 nM; in assay [1], greater than 10000 nM; in assay [2], greater than 10000 nM; in assay [3], 1200 nM; in assay [4], greater than 10000 nM; in assay [5], 4000 nM. In addition, the half-inhibitory concentration (IC50) in assay [6] was greater than 10000 nM.

For the compound `CNc1ncc2c(-c3ccc(N4CCNCC4)nc3)nn(Cc3cn(-c4ccsc4C(=O)OC)nn3)c2n1`, the IC50 at Aurora kinase A was 790 nM; in assay [1] it was greater than 10000 nM; in assay [2], greater than 10000 nM; in assay [3], 860 nM; in assay [4], greater than 10000 nM; in assay [5], 430 nM. Besides, in assay [6], the half-inhibitory concentration (IC50) was greater than 10000 nM.
